Kir21 block = blocks the mouse Kir2.1 inward-rectifier potassium channel. P35561. HEK293-Kir2.1, FluxOR thallium flux fluorescence; hits give low values. B-score at 10 µM. 310,000 compounds, 0.85% hits. AID 1672;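 active means fluorescence ratio B-score at or below minus 3 SD of library scores, with starting-brightness B-score within 2 SD, cut at about -4.2 in these data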;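 further: channel flux triggered by added potassium and thallium sulfate stimulus; B-score of peak minus minimum fluorescence over baseline after thallium stimulus; more negative B-score means stronger Kir2.1 block with less thallium influx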
KCNK3 block = human KCNK3 channel inhibition, primary screen. O14649. CHO-KCNK3 thallium flux, FluxOR fluorescence; hits give low values. B-score at 10 µM. 340,000 compounds, 0.84% hits. AID 602410;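 active means B-score under library mean minus 4 SD, starting fluorescence ratio at most library mean plus 5 SD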;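 further: more negative B-score means stronger inhibition of thallium flux through KCNK3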
KCNQ1 act = potentiators or activators of human KCNQ1 potassium channel; P51787; CHO-K1 KCNQ1, thallium flux FluxOR fluorescence; hits give high values; B-score at 10 µM; 310,000 compounds, 0.35% hits; AID 2648;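 active means fluorescence ratio B-score, a plate-corrected score, at least three library SD, with initial intensity B-score within 5 SD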
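System: CHO-K1 cells stably expressing KCNQ1 / Medium: assay buffer for compound exposure, DMSO matched across wells / Reagent: thallium- and potassium-containing depolarizing buffer / Compound: one concentration, matched DMSO / Incubation: 20 min compound pretreatment at room temperature / Measured by: kinetic FluxOR fluorescence, 10 s baseline plus 110 s post-stimulus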
KCNK9 inh = inhibitors of human KCNK9 two-pore domain potassium channel; Q9NPC2; HEK293 KCNK9, FluxOR thallium flux fluorescence; hits give low values; B-score at 10 µM; 310,000 compounds, 1.2% hits;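 active means ratio B-score over 3 SD below the library mean, with starting fluorescence within 5 SD of its mean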;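 further: negative B-score means less thallium flux so channel inhibition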
hERG rescue = hERG (human) protection from proarrhythmic block; activation (rescue from dofetilide block), less the hit threshold, % at 10 µM; CHO-hERG, FluxOR thallium flux, dofetilide IC70 present; 310,000 compounds, 0.51% hits;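 active means activation above the mean of controls blocked by dofetilide plus 5 SD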;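 further: thallium influx through hERG after potassium depolarization seen as dye fluorescence rise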
Target sequence (Q12809 whole entry, looked up): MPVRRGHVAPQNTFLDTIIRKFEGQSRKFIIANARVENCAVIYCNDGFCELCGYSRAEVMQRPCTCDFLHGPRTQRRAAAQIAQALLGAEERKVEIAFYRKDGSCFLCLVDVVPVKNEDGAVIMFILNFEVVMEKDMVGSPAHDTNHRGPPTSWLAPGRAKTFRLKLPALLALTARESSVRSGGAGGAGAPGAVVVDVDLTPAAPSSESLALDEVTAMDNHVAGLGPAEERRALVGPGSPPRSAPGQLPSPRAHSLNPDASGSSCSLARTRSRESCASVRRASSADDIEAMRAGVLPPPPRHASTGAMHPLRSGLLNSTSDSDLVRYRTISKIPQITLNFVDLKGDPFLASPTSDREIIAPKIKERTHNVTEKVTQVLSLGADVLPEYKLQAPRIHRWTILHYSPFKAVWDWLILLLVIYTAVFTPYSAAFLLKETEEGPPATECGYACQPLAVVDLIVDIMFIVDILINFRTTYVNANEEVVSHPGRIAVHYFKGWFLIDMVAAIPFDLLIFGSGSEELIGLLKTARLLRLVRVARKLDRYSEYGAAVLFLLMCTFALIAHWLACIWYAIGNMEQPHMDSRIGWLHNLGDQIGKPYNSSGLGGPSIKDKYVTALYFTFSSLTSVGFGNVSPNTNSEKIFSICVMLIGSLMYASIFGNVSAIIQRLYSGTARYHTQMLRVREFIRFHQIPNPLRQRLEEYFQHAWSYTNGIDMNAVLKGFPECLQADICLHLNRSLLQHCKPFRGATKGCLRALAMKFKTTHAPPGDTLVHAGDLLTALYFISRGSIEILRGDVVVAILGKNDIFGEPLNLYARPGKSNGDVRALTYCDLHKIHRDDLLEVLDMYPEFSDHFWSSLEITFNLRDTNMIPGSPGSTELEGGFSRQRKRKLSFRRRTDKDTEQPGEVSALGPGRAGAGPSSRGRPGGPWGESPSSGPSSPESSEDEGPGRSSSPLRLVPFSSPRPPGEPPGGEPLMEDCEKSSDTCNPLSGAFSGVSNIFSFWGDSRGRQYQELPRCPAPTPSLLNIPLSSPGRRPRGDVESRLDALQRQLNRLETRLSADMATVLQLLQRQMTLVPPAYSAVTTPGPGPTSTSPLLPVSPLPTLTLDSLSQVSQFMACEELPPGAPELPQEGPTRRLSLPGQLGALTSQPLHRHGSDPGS
KCNQ1 inh = human KCNQ1 channel inhibition; P51787; CHO-K1 KCNQ1, FluxOR thallium flux fluorescence; hits give high values; B-score at 10 µM; 310,000 compounds, 1.3% hits; AID 2642;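 active means compounds whose thallium flux B-score, printed positive for inhibition, exceeds three library SD while starting fluorescence stays within three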;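 further: channel opened by potassium depolarization with thallium stimulus after 20 min compound exposure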
* marks the source's active call; other numbers are inactive results; i = inactive; nt = not tested or not shown. The list is not random: actives were taken first. Their share in the collection is about 3.7%.

SMILES	Kir21 block	KCNK3 block	KCNQ1 act	KCNK9 inh	hERG rescue	KCNQ1 inh
O=C(Nc1cccc(N=Cc2cc(Br)cc(Br)c2O)c1)c1ccco1	-0.82	i	i	i	-3.4	i
COc1ccc(-c2ccc(/C=N/NC(=O)c3cccnc3)o2)c([N+](=O)[O-])c1	-2.28	i	i	i	16.5*	i
COC(=O)c1c(NS(=O)(=O)Cc2ccccc2)sc2c1CCCC2	-0.48	i	13*	i	17.7*	i
CCc1nc2ccccc2c(C(=O)OCC(=O)Nc2cccc(S(=O)(=O)N3CCOCC3)c2)c1C	0.9	-9.03*	i	i	-12.2	i
O=C(O)Cc1ccc(NC(=O)C2CC=CCC2C(=O)O)cc1 (stereo unspecified)	0.19	nt	i	i	8.7*	i
COc1cccc(NC(=O)COC(=O)c2cc(=O)c3ccccc3o2)c1	nt	i	nt	nt	nt	nt
Cc1ccc(CNS(=O)(=O)c2c(C)[nH]c(C)c2C(=O)N2CCCCC2)cc1	1.27	i	i	i	-11.3	i
CN(C(=O)CSc1nc2ccccc2o1)C1CCCCC1	nt	i	nt	nt	nt	nt
Cc1ccc(NC(=Nc2ccc(Br)cc2)N2CCOCC2)cc1C	-3.8	i	i	i	-9.7	6*
CCc1cc2c(cc3c(=O)n(CC(=O)NCCCN4CCCCCC4)nc(CC)n32)s1	1.33	i	i	i	-6.3	i
CCC[C@@H](CNC)NC[C@H](Cc1ccccc1)NCCCCc1ccccc1	-4.47*	i	i	i	-11.0	i
CC1(C)Oc2ccc3ccc(=O)oc3c2/C(=C/Nc2cccc(O)c2)C1=O	-2.31	i	i	-6.73*	-13.7	6*
CCOc1cc(/C=C2\N=C(SCC)SC2=O)cc([N+](=O)[O-])c1OC(C)=O	0.86	i	i	i	-22.1	8*
Cc1ccc(C)c(C(=O)OCC(=O)Nc2cccc(S(=O)(=O)N3CCCCC3)c2)c1	nt	-9.59*	nt	nt	nt	nt
CC1CN(Cc2ccccc2)c2ccccc2NC1=S (stereo unspecified)	-4.23*	i	i	i	-8.5	i
CC1CCN(c2ccccc2NC(=S)NC(=O)c2ccco2)CC1	0.35	i	i	i	3.8	i
CCN(CC(=O)Nc1c(F)cccc1F)C(=O)c1ccccn1	nt	i	nt	nt	nt	nt
CCOc1c(OC(C)=O)ccc(/C=C2\N=C(SCC)SC2=O)c1[N+](=O)[O-]	2.05	i	i	i	-25.3	9*
O=C(Nc1ccc(Cl)c([N+](=O)[O-])c1)C(Sc1ccccc1)c1ccccc1 (stereo unspecified)	1.37	i	i	i	-17.1	11*
Cc1cccc2sc(NC(=O)c3ccc(OCC4CCCO4)cc3)nc12 (stereo unspecified)	0.25	i	i	i	6.5*	i
CC(=O)c1ccc(-c2cccc(-c3nc4ccccn4c3NC3CCCCC3)c2)cc1	0	i	i	-7.66*	-5.6	i
C=CCc1ccc(OCCCNCc2ccccc2)c(OC)c1	-8.02*	i	i	i	-1.3	i
COc1ccccc1CN(C)C(=O)c1cnc(C)cn1	0.08	i	i	i	-3.1	i
COc1ccc(CN(C)C(=S)Nc2ccc(OC(F)F)cc2)cc1	-1.85	i	i	i	-21.0	i
Cc1cc(C)c2c(c1)-c1c(ssc1=S)C(C)(C)N2C(=O)CSc1nncn1C	-3.8	i	i	i	-5.7	i
SMILES	Kir21 block	KCNK3 block	KCNQ1 act	KCNK9 inh	hERG rescue	KCNQ1 inh
CC1CCC(C(C)C)C(OC(=O)C[n+]2cccc(C(N)=O)c2)C1 (stereo unspecified)	1.93	i	i	i	-5.6	i
COc1cc(C)c(C(=O)Oc2cc(C)c(C(=O)O)c(O)c2C)c(O)c1C(=O)O	-1.13	i	i	i	-3.2	i
O=C(N/N=C/c1cc([N+](=O)[O-])ccc1O)c1ccc(COc2ccc3c(c2)CCC3)o1	-1.19	i	i	i	14.2*	i
COc1cccc(CNC(=O)CSCc2cnn(-c3ccccc3)c2-n2cccc2)c1	-5.79*	i	i	i	-8.8	i
O=C1ON=C(c2cccc([N+](=O)[O-])c2)/C1=C/c1ccc(O)cc1	-6.76*	i	i	i	-25.4	7*
COc1ccc(CNC(=O)c2ccc(N3CCOCC3)c([N+](=O)[O-])c2)cc1	-4.88*	i	i	i	-1.9	i
CCOP(=O)(OCC)c1nc(-c2cccc3ccccc23)oc1N1CCOCC1	-2	i	i	i	-14.3	i
Cc1ccc(S(=O)(=O)N2CCN(S(=O)(=O)c3ccccc3Br)C2=O)cc1	nt	i	nt	nt	nt	nt
COc1cc(CC(=O)OCC(=O)c2ccc(F)cc2)cc(OC)c1OC	nt	i	nt	nt	nt	nt
COc1ccc(-c2cc3ccccc3oc2=O)cc1NC(=O)c1ccc(Br)o1	-0.76	i	i	i	-0.7	i
Cc1cc(N2CCOCC2)nc(NCc2ccccc2)n1	0	i	i	i	-9.6	i
CCOC(=O)N1CCN(C/C(Cl)=C/c2ccccc2)CC1	0.03	i	i	i	-1.2	i
Cc1ccc(C(OCCN(C)C)c2cccc(C(F)(F)F)c2)cc1 (stereo unspecified)	-5.15*	i	i	i	-7.8	i
COc1ccc(C(c2c[nH]c3ccccc23)c2c[nH]c3ccccc23)cc1O	0.96	i	i	i	-4.6	7*
C=CCn1c(SC/C=C/c2ccccc2)nnc1-c1sc(N)nc1C	-5.7*	i	i	i	-9.5	i
OC1(C#CCCN2CCCCC2)c2ccccc2-c2ccccc21	0.06	i	i	i	3.5	i
CCCc1cc(=O)[nH]c(SCC(=O)c2cc(C)n(C3CC3)c2C)n1	-4.49*	i	i	i	-11.2	i
O=C(CN1CCN(Cc2ccccc2Cl)C1=O)N1CCCCCC1	0.05	i	i	i	-6.9	i
CCOc1ccc(NC(=O)CN(C)C(=O)c2cn(-c3ccc(F)cc3)nc2-c2cccc(OC)c2)cc1OCC	2.2	i	i	i	-12.2	7*
CCN(CC)CCCN(C(=O)c1ccco1)c1nc(-c2ccc(Cl)cc2)cs1	-6.16*	i	i	i	-18.8	i

Compound activity deposited in PubChem BioAssay by Johns Hopkins Ion Channel Center.
